# Measurements: ChEMBL document CHEMBL2034841, “Synthesis and evaluation of (2-(4-methoxyphenyl)-4-quinolinyl)(2-piperidinyl)methanol (NSC23925) isomers to reverse multidrug resistance in cancer” (J Med Chem, 2012)
# The source made the active and inactive calls. No cut-off for these calls is given here.
# How the values were obtained:
# [1] = biological target: T1, ATP-dependent translocase ABCB1 (Homo sapiens, UniProt P08183); experiment: Inhibition of MDR1-mediated drug resistance in human multidrug-resistant SKOV3TR cells at 0.5 uM assessed as potentiation of paclitaxel potency by incubated for 6 days by MTT assay; type: cell-based; settings: 144 h
# Method in brief: (§1)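 SKOV-3_TR cells were seeded at 2000/well in RPMI 1640 complete medium with varying paclitaxel concentrations plus the test agent at a fixed 0.1, 0.5 or 1 μM for 6 days. Viability was read by MTT, and IC50 was taken from fitted dose–response curves in triplicate wells. Fold reversal = IC50 without agent ÷ IC50 with agent.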
# [2] = biological target: T1, ATP-dependent translocase ABCB1; experiment: Inhibition of MDR1-mediated drug resistance in human multidrug-resistant SKOV3TR cells at 0.1 uM assessed as potentiation of paclitaxel potency by incubated for 6 days by MTT assay; type: cell-based; settings: 144 h; method in brief: as §1
# [3] = biological target: T1, ATP-dependent translocase ABCB1; experiment: Inhibition of MDR1-mediated drug resistance in human multidrug-resistant SKOV3TR cells at 1 uM assessed as potentiation of paclitaxel potency by incubated for 6 days by MTT assay; type: cell-based; settings: 144 h; method in brief: as §1
# [4] = test system: SKOV-3TR (Homo sapiens); experiment: Antitumor activity against human multidrug-resistant SKOV-3TR cells xenografted in Crl:SHO-Prkdc'SCIDHr'hr nude mouse assessed as tumor growth inhibition at 20 mg/kg, ip dosed twice weekly for two weeks starting two weeks post tumor cells implantation
# [5] = biological target: Multidrug resistance-associated protein 1 (Homo sapiens, UniProt P33527); experiment: Inhibition of MRP1-mediated drug resistance in human multidrug-resistant H-69AR cells; type: cell-based
# Method in brief: (§2)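 H-69AR (MRP1) or MCF-7/MX (BCRP) cells were plated in 96-well plates and treated with chemotherapy drugs plus the test agent as in the Pgp reversal assay: 2000 cells/well, 6 days, MTT read-out. IC50 values came from triplicate dose–response curves. Cells were grown in RPMI 1640 with 10% FBS at 37 °C, 5% CO2.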
# [6] = biological target: T1, ATP-dependent translocase ABCB1; experiment: Inhibition of MDR1 in human multidrug-resistant SW480TR cells assessed drug level causing maximal reversal of calcein AM accumulation deficit by fluorescence microscopy; type: cell-based
# Method in brief: (§3)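 Vybrant calcein AM efflux assay. Resistant cells (5000/well) were cultured for 24 h, then treated in triplicate with a range of test-agent concentrations for 1 h, followed by calcein AM for 30 min. Intracellular calcein fluorescence was imaged by fluorescence microscopy, and accumulation was compared across doses.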
# [7] = biological target: T1, ATP-dependent translocase ABCB1; experiment: Inhibition of MDR1 in human multidrug-resistant MCF7adr cells assessed as increase in calcein AM accumulation by fluorescence microscopy; method in brief: as §3
# [8] = biological target: T1, ATP-dependent translocase ABCB1; experiment: Inhibition of MDR1 in human multidrug-resistant SW480TR cells assessed drug level causing half maximal reversal of calcein AM accumulation deficit by fluorescence microscopy; type: cell-based; settings: read-out: INH; method in brief: as §3
# [9] = biological target: T1, ATP-dependent translocase ABCB1; experiment: Inhibition of MDR1 in human multidrug-resistant MCF7adr cells assessed as potentiation of doxorubicin-induced apoptosis at 1 uM incubated for 72 hrs by M30-apoptosense ELISA assay
# Method in brief: (§4)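 MCF-7adr or SW480_TR cells were seeded at 8000/well for 24 h, then treated for 72 h with 0.5 μM doxorubicin, 1 μM test agent, or both. Cells were lysed with 10% NP-40, and apoptosis was quantified by M30-Apoptosense ELISA following kit instructions.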
# [10] = test system: SKOV-3TR (Homo sapiens); experiment: Potentiation of 20 mg/kg, ip paclitaxel antitumor potency in human multidrug-resistant SKOV-3TR cells xenografted in Crl:SHO-Prkdc'SCIDHr'hr nude mouse assessed as increase in tumor growth inhibition at 50 mg/kg, ip dosed twice weekly for two weeks starting two weeks post tumor cells implantation
# [11] = biological target: T1, ATP-dependent translocase ABCB1; experiment: Inhibition of MDR1 in human multidrug-resistant SW480TR cells assessed as increase in calcein AM accumulation by fluorescence microscopy; type: cell-based; method in brief: as §3
# [12] = biological target: T1, ATP-dependent translocase ABCB1; experiment: Inhibition of MDR1 in human multidrug-resistant MCF7adr cells assessed drug level causing maximal reversal of calcein AM accumulation deficit by fluorescence microscopy; method in brief: as §3
# [13] = biological target: T1, ATP-dependent translocase ABCB1; experiment: Inhibition of MDR1 in human multidrug-resistant SW480TR cells assessed as potentiation of doxorubicin-induced apoptosis at 1 uM incubated for 72 hrs by M30-apoptosense ELISA assay; type: cell-based; method in brief: as §4
# [14] = biological target: T1, ATP-dependent translocase ABCB1; experiment: Inhibition of MDR1 in human multidrug-resistant SW480TR cells assessed as potentiation of doxorubicin-induced cell death at 1 uM incubated for 72 hrs by MTT assay; type: cell-based
# [15] = biological target: T1, ATP-dependent translocase ABCB1; experiment: Inhibition of MDR1 in human multidrug-resistant MCF7adr cells assessed drug level causing half maximal reversal of calcein AM accumulation deficit by fluorescence microscopy; settings: read-out: INH; method in brief: as §3
# [16] = test system: SKOV-3TR (Homo sapiens); experiment: Antitumor activity against human multidrug-resistant SKOV-3TR cells xenografted in Crl:SHO-Prkdc'SCIDHr'hr nude mouse assessed as tumor growth inhibition at 50 mg/kg, ip dosed twice weekly for two weeks starting two weeks post tumor cells implantation
# [17] = biological target: T1, ATP-dependent translocase ABCB1; experiment: Inhibition of MDR1 in human multidrug-resistant MCF7adr cells assessed as potentiation of doxorubicin-induced cell death at 1 uM incubated for 72 hrs by MTT assay
# [18] = biological target: T2, Broad substrate specificity ATP-binding cassette transporter ABCG2 (Homo sapiens, UniProt Q9UNQ0); experiment: Inhibition of BCRP-mediated drug resistance in human multidrug-resistant MCF7/MX cells; type: cell-based; method in brief: as §2
# T2 sequence (Q9UNQ0 whole entry): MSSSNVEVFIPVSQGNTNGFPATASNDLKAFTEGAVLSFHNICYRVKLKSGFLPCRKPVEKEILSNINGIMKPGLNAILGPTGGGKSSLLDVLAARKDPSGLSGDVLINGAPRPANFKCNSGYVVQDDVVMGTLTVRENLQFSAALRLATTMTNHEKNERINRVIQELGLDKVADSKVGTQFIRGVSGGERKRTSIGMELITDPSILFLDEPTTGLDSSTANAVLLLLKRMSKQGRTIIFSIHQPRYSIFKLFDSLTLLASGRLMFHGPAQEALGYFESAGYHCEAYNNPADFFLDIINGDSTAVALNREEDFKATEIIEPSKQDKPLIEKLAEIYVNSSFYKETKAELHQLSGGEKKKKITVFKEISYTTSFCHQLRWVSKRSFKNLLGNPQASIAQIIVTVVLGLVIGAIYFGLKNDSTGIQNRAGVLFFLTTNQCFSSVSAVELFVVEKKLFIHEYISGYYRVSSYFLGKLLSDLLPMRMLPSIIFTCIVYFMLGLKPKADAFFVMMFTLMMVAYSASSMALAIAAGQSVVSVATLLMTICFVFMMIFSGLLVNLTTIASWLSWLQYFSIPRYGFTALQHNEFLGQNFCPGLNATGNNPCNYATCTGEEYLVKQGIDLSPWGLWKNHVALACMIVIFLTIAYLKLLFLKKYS
# [19] = test system: Mus musculus; experiment: Toxicity in human multidrug-resistant […] cells xenografted in Crl:SHO-Prkdc'SCIDHr'hr nude mouse assessed as mortality incidence at 50 mg/kg, ip dosed twice weekly for two weeks starting two weeks post tumor cells implantation; type: organism-based; design: dose 50 mg/kg, route intraperitoneal; settings: in vivo
# Method in brief: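 […] cells injected subcutaneously with matrigel on day one. Dosing began two weeks later: ip injection twice a week for two weeks, given alone (50 mg/kg) or with paclitaxel (20 mg/kg); saline-injected controls. Mice checked daily for health and tumor growth. Toxicity judged from animal weight and mortality.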
# [20] = test system: Mus musculus; experiment: Toxicity in human multidrug-resistant SKOV-3TR cells xenografted in Crl:SHO-Prkdc'SCIDHr'hr nude mouse assessed as effect on body weight at 50 mg/kg, ip dosed twice weekly for two weeks starting two weeks post tumor cells implantation; settings: in vivo
# T1 sequence (P08183 whole entry): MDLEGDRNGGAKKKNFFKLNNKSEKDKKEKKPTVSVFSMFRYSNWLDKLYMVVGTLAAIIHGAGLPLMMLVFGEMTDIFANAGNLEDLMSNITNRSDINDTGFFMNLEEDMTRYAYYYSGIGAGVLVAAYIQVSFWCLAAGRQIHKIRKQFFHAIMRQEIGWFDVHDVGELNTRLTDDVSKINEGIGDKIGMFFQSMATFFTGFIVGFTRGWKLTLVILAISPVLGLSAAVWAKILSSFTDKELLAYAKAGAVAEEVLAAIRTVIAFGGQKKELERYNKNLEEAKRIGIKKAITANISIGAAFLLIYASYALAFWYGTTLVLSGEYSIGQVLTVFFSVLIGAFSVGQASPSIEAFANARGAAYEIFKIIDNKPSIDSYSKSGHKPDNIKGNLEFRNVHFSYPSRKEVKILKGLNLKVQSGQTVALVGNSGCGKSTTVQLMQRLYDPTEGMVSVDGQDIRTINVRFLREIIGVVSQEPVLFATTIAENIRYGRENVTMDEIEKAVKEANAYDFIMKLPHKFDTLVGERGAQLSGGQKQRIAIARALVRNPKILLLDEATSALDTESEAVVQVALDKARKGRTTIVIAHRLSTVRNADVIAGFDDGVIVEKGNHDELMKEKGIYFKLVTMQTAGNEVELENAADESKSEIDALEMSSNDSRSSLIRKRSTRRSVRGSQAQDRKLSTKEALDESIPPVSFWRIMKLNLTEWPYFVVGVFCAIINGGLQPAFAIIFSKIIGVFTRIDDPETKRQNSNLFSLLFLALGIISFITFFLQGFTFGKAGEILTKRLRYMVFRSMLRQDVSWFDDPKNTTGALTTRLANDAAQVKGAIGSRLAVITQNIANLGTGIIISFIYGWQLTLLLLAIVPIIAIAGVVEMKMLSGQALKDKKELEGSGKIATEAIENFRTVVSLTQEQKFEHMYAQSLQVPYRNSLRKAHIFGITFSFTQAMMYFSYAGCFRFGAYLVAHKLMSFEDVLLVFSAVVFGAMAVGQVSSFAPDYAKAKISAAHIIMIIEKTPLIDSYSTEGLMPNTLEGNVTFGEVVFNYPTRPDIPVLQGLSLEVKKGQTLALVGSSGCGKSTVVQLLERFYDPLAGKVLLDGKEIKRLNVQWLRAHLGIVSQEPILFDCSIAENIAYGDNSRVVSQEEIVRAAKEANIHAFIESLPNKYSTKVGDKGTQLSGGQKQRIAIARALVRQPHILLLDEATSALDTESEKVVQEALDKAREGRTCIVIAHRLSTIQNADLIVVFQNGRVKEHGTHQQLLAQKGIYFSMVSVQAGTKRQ
# Sequence of Multidrug resistance-associated protein 1 (P33527 whole entry): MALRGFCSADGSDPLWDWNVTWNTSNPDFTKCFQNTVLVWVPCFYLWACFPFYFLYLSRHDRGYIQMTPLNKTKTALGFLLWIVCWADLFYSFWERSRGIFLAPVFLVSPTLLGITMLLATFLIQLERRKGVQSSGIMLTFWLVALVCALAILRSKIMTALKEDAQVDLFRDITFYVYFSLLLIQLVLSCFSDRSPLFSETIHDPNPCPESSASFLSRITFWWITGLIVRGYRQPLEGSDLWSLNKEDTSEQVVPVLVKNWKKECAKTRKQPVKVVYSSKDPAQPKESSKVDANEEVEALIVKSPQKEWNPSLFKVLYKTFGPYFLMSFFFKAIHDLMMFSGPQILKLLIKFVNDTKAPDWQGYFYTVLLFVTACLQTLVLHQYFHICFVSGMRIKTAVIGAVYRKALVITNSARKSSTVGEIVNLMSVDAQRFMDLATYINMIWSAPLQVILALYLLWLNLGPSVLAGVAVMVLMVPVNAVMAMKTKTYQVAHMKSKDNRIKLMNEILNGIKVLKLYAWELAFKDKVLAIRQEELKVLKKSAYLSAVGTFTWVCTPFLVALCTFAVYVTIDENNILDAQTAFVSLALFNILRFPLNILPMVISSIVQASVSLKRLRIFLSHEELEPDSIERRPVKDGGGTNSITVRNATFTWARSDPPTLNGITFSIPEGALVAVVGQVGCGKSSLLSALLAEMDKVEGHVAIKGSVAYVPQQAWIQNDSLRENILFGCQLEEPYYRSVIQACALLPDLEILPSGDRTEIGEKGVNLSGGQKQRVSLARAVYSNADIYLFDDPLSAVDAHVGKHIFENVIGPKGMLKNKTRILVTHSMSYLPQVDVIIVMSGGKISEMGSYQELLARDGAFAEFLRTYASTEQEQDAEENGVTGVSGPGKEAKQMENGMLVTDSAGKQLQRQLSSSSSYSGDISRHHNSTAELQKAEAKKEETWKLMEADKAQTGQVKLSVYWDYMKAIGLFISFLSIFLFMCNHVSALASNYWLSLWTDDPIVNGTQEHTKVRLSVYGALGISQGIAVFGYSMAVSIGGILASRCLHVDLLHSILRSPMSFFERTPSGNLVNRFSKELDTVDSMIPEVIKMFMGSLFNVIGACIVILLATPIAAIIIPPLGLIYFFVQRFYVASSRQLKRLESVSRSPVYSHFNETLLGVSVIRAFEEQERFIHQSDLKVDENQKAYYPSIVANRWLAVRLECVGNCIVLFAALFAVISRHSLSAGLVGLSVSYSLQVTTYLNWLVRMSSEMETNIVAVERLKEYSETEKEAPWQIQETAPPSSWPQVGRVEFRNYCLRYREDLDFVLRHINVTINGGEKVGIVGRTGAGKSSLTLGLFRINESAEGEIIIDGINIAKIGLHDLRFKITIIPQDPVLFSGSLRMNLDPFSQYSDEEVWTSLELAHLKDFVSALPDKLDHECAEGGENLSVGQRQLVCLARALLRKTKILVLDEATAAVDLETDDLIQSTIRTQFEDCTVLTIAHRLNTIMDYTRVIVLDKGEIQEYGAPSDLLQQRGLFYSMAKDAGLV
smiles,measurement,setting,value
COc1ccc(-c2cc([C@H](O)[C@@H]3CCCCN3)c3ccccc3n2)cc1.Cl,inhibition (INH),[1],Active
same,inhibition (INH),[2],Active
same,inhibition (INH),[3],Active
COc1ccc(-c2cc([C@@H](O)[C@H]3CCCCN3)c3ccccc3n2)cc1.Cl,inhibition (INH),[1],Active
same,inhibition (INH),[2],Active
same,inhibition (INH),[3],Active
CC(=O)O[C@H]1C(=O)[C@@]2(C)[C@H]([C@H](OC(=O)c3ccccc3)[C@]3(O)C[C@H](OC(=O)[C@H](O)[C@@H](NC(=O)c4ccccc4)c4ccccc4)C(C)=C1C3(C)C)[C@]1(OC(C)=O)CO[C@@H]1C[C@@H]2O,growth inhibition (GI),[4],inactive
COc1ccc(-c2cc([C@@H](O)[C@@H]3CCCCN3)c3ccccc3n2)cc1.Cl,inhibition (INH),[1],Not Active
same,inhibition (INH),[2],Not Active
same,inhibition (INH),[3],Not Active
COc1ccc(-c2cc([C@H](O)[C@H]3CCCCN3)c3ccccc3n2)cc1,inhibition (INH),[5],Not Active
same,INH,[6],500 nM
same,inhibition (INH),[7],Dose-dependent effect
same,inhibition (INH),[1],Active
same,IC50,[8],0.1 µM
same,inhibition (INH),[9],Active
same,Activity,[10],Active
same,inhibition (INH),[11],Dose-dependent effect
same,inhibition (INH),[2],Active
same,INH,[12],500 nM
same,inhibition (INH),[13],Active
same,inhibition (INH),[14],Active
same,inhibition (INH),[3],Active
same,IC50,[15],0.1 µM
same,growth inhibition (GI),[16],inactive
same,inhibition (INH),[17],Active
same,inhibition (INH),[18],Not Active
same,Activity,[19],Non-toxic
same,Activity,[20],Non-toxic
